hERG protect – shields human hERG channel from block by proarrhythmic agents | Q12809 | CHO-hERG, FluxOR thallium flux, dofetilide IC70 present | activation (rescue from dofetilide block), less the hit threshold, % at 10 µM | hit rate 0.51% among 310,000 | AID 1511;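 active means activation above the mean of controls blocked by dofetilide plus 5 SD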;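 further: thallium influx through hERG after potassium depolarization seen as dye fluorescence rise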
KCNQ1 act – human KCNQ1 channel potentiation or activation. P51787. CHO-K1 KCNQ1, thallium flux FluxOR fluorescence; active compounds read high. B-score at 10 µM. hit rate 0.35% among 310,000;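 active means fluorescence ratio B-score, a plate-corrected score, at least three library SD, with initial intensity B-score within 5 SD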
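System: CHO-K1 cells stably expressing KCNQ1 / Medium: assay buffer for compound exposure, DMSO matched across wells / Reagent: thallium- and potassium-containing depolarizing buffer / Compound: one concentration, matched DMSO / Incubation: 20 min compound pretreatment at room temperature / Measured by: kinetic FluxOR fluorescence, 10 s baseline plus 110 s post-stimulus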
KCNK3 inh – human KCNK3 channel inhibition, primary screen | CHO-KCNK3 thallium flux, FluxOR fluorescence; active compounds read low | B-score at 10 µM | hit rate 0.84% among 340,000 | AID 602410;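 active means B-score under library mean minus 4 SD, starting fluorescence ratio at most library mean plus 5 SD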;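 further: more negative B-score means stronger inhibition of thallium flux through KCNK3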
Target sequence (O14649 whole entry, looked up): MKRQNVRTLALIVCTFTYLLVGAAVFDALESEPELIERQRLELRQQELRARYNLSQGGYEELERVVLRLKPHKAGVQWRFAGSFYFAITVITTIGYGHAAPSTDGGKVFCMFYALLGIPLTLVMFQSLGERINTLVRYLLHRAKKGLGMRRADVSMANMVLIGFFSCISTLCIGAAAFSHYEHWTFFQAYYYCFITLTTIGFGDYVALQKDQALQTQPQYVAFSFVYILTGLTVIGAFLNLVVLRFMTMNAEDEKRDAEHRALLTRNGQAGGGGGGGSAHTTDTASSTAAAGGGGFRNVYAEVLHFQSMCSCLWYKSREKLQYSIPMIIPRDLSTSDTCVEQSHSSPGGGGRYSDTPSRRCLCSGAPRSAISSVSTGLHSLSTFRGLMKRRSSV
Kir21 block – inhibitors of mouse Kir2.1 inward-rectifier potassium channel | P35561 | HEK293-Kir2.1, FluxOR thallium flux fluorescence; active compounds read low | B-score at 10 µM | hit rate 0.85% among 310,000 | AID 1672;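 active means fluorescence ratio B-score at or below minus 3 SD of library scores, with starting-brightness B-score within 2 SD, cut at about -4.2 in these data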;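 further: channel flux triggered by added potassium and thallium sulfate stimulus; B-score of peak minus minimum fluorescence over baseline after thallium stimulus; more negative B-score means stronger Kir2.1 block with less thallium influx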
KCNQ1 block – inhibitors of human KCNQ1 potassium channel | P51787 | CHO-K1 KCNQ1, FluxOR thallium flux fluorescence; active compounds read high | B-score at 10 µM | hit rate 1.3% among 310,000 | AID 2642;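 active means compounds whose thallium flux B-score, printed positive for inhibition, exceeds three library SD while starting fluorescence stays within three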;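 further: channel opened by potassium depolarization with thallium stimulus after 20 min compound exposure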
KCNK9 block – human KCNK9 channel inhibition. Q9NPC2. HEK293 KCNK9, FluxOR thallium flux fluorescence; active compounds read low. B-score at 10 µM. hit rate 1.2% among 310,000. AID 488922;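 active means ratio B-score over 3 SD below the library mean, with starting fluorescence within 5 SD of its mean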;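 further: negative B-score means less thallium flux so channel inhibition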
KCNK9 block conf – human KCNK9 inhibitor confirmation; shares compounds with KCNK9 block; HEK293 KCNK9 cells, FluxOR thallium flux fluorescence; inhibition, % at 10 µM; hit rate 43% among 4,900;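 active means thallium signal inhibited by more than 5 SD of the compound-free buffer control wells, on both duplicate plates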;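 further: 0% = assay buffer control wells without compound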
Kir2-1 spec – tests whether KCNK9 modulators also affect mouse Kir2.1. shares compounds with KCNK9 block. Kir2.1 cells, FluxOR thallium flux fluorescence. inhibition, % at 10 µM. hit rate 4% among 4,900. AID 492993;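 active means thallium signal drop more than 5 SD beyond the mean of the no-compound control wells, seen in both duplicate plates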;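 further: signal is fluorescence rise after thallium addition divided by baseline fluorescence; plate controls were assay buffer only for no effect and full block by chlorpromazine control for full effect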
HEK293 Tl ctr – second counter-screen for KCNK9 modulators: effect in non-induced cells; shares compounds with KCNK9 block; non-induced KCNK9-HEK293, FluxOR thallium flux; inhibition, % at 10 µM; hit rate 40% among 4,900; AID 492997;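 active means thallium signal drop beyond 5 SD of the untreated control mean, on both duplicate plates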;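 further: plate controls were buffer only IC0 wells for no effect and SID17386958 at its maximal inhibitory level for full effect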
* = called active by the depositor; i = inactive; . = no result shown. The list is not random: actives were taken first. Their share in the collection is about 3.7%.

SMILES	hERG protect	KCNQ1 act	KCNK3 inh	Kir21 block	KCNQ1 block	KCNK9 block	KCNK9 block conf	Kir2-1 spec	HEK293 Tl ctr
CCOC(=O)C1CCN(Cc2cc(C(C)(C)C)c(O)c(C(C)(C)C)c2)CC1	-11	i	i	-1.1	i	i	i	i	i
N/C(CC(=O)Nc1ccc(F)cc1F)=N\OC(=O)c1cccs1	-6	i	i	0.18	i	i	i	i	i
COc1ccc(C(=O)Nn2c(SCc3cccc([N+](=O)[O-])c3)nc3ccccc3c2=O)cc1	-13	i	i	-0.7	i	-12*	68%*	i	32%*
COc1cccc(CN(C)C(=O)CNC(=O)c2sc3ccccc3c2Cl)c1OC	-14	i	i	-0.56	i	i	i	i	i
Cc1ccc(CNC(=O)NCc2ccccc2)cc1	-5	i	i	0.54	i	i	.	.	.
CCn1c(COc2ccc(C)cc2)nnc1SCC(=O)C(C)(C)C	0	i	i	-2.7	i	i	.	.	.
COc1cc(/C=N/NC(=O)C(=O)/C=C2\NC3(CCCC3)Cc3ccccc32)ccc1O	-7	i	i	2.5	i	-11*	44%*	i	28%*
COc1cccc(C(NC(C)=O)c2ccc3cccnc3c2O)c1 (stereo not drawn)	1	i	i	3	i	i	.	.	.
CCCCn1c(N)c(N(CCOC)C(=O)COc2ccc(OCC)cc2)c(=O)[nH]c1=O	-11	i	i	1.6	i	i	.	.	.
Cc1cc(C)c2cc(C(=O)N3CCC(Cc4ccccc4)CC3)[nH]c2c1	-13	i	i	-1.7	i	i	i	i	i
Cc1cccc(N(CC(=O)NC2CCCC2)C(=O)CCC(=O)Nc2ccccn2)c1	-5	i	i	-1.5	i	i	.	.	.
CSc1cccc(NC(=S)N2CCC(c3ccccc3)C2)c1 (stereo not drawn)	-7	i	i	0.31	i	i	i	i	i
CCOC(=O)C1CCN(Cc2cn(C)nc2-c2ccc(Oc3ccccc3)cc2)CC1	-15	i	i	-0.22	i	i	i	i	i
Cc1ccc(/C=C2/SC(=S)N(C3CCCCC3)C2=O)o1	-8	i	i	-0.19	i	i	i	i	i
CCCCn1c(-c2cccc3ccccc23)nc2cc3[nH]c(=O)c(C(C)C)nc3cc21	-7	i	i	-0.91	i	-11*	54%*	i	i
CCOc1ccccc1OCCN1CCC(Cc2ccccc2)CC1	-12	i	i	-2.9	i	i	i	i	i
CCOC(=O)c1sc(=NC(=O)c2cccs2)n(C)c1C	-2	i	i	-0.26	i	i	.	.	.
CN(C)c1ccc(/C=C(/NC(=O)c2ccccc2)C(=O)NCCCn2ccnc2)cc1	-13	i	i	0.46	i	i	.	.	.
COc1ccccc1CNC(=O)CCCN1C(=O)COc2ccc(C)cc21	-8	i	i	-0.55	i	i	i	i	i
COc1ccc(C(=O)Nc2oc(-c3ccccc3)c(-c3ccccc3)c2C#N)cc1OC	-11	i	i	1.1	i	-9.2*	49%*	i	38%*
Cc1ccccc1C1CCCN(Cc2nc(CC3CC3)no2)C1 (stereo not drawn)	-18	i	i	0.06	i	i	i	i	i
COc1ccc(-c2csc3nc(-c4ccccc4OC)oc(=O)c23)cc1	-9	i	i	0.36	i	-11*	72%*	i	i
Cc1ccccc1OCCN1CCC(Cc2ccccc2)CC1	-14	i	i	-1.9	i	i	i	i	i
CCOC(=O)C1(Cc2ccccc2)CCN(Cc2cccc3nccnc23)CC1	0	i	i	-1.5	i	i	i	i	i
Cc1[nH][nH]c(=O)c1C(c1c(C)[nH][nH]c1=O)c1cn(Cc2ccccc2Cl)c2ccccc12	-14	i	i	-0.74	i	i	i	i	i
SMILES	hERG protect	KCNQ1 act	KCNK3 inh	Kir21 block	KCNQ1 block	KCNK9 block	KCNK9 block conf	Kir2-1 spec	HEK293 Tl ctr
O=C(c1cc(Cl)ccc1Cl)N1CCN(c2ccccn2)CC1	-8	i	i	-1.5	i	i	.	.	.
O=C1C(Cl)=C(N2CCN(Cc3ccccc3)CC2)C(=O)N1Cc1ccccc1	-3	i	i	0.16	i	i	i	i	i
O=S(Cc1ccc(Br)cc1)Cc1nnc(SCc2c(F)cccc2Cl)n1-c1ccccc1 (stereo not drawn)	-17	i	i	-0.4	i	i	.	.	.
CC12CN3CC(C)(CN(C1)C3c1ccc3c(c1)OCO3)C2O (stereo not drawn)	-14	i	i	0.41	i	i	.	.	.
Cc1ccc(S(=O)(=O)N(C)c2ccc(C(=O)N(CC(C)C)C3CCS(=O)(=O)C3)cc2)cc1 (stereo not drawn)	-4	i	i	0.82	i	i	.	.	.
O=C(CCC(=O)c1ccc(Oc2ccccc2)cc1)Nc1cccc(Cl)c1Cl	-16	i	i	0.06	i	i	i	i	26%*
CSc1ccc(C(=O)C2CCCN(C(=O)c3cccc(N4CCOCC4)c3)C2)cc1 (stereo not drawn)	-16	i	i	-0.38	i	i	i	i	i
Cc1ccc(C)n1-c1ccc(C(=O)Nc2ccccc2F)cc1	-16	i	i	1	i	i	.	.	.
CCOc1ccc(S(=O)(=O)Nc2cc(C)ccn2)c2ccccc12	-15	i	i	-0.03	i	i	i	i	i
CCSc1nc2sc3c(c2c(=O)[nH]1)CC(C)(CC)OC3 (stereo not drawn)	-6	i	i	-0.28	i	i	.	.	.
Clc1cccc(N2CCN(Cc3nc(-c4ccccc4)no3)CC2)c1	-7	i	i	-0.04	i	i	i	i	i
CC(OC(=O)c1ccco1)C(=O)Nc1ccc(C(F)(F)F)cc1 (stereo not drawn)	.	.	i	.	.	.	.	.	.
O/N=C/Cc1[nH]c2ccccc2c1-c1ccccc1	-6	i	i	0.34	i	-9.1*	47%*	i	i
Cc1cc(Nc2ccccc2)n(-c2ccc(C(=O)O)cc2)n1	2	i	i	-0.01	i	i	.	.	.
O=S(=O)(c1ccccc1)N(CC1CO1)c1cc(Cl)ccc1Cl (stereo not drawn)	-9	i	i	-1.5	i	i	.	.	.

Compound activity (PubChem BioAssay)
